In brackets after ≈: the same amount, converted by molar mass.
Tests used:
[1] = test system: Bacillus subtilis; assay: Antibacterial activity against Bacillus subtilis NCIM 2063 after 18 hrs by disc diffusion method; format: functional
In short: (§1)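 Modified Kirby-Bauer disc diffusion. Plates inoculated with spore suspension (about 6 × 10⁴ spores mL^-1). Sterile 6 mm paper discs carried test samples at 10 mg mL^-1; ciprofloxacin disc as reference, DMF disc as negative control. Plates held 18 h at 37 °C. Inhibition zone diameters (mm) averaged over triplicate sets.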

[2] = test system: Staphylococcus aureus; assay: Antibacterial activity against Staphylococcus aureus NCIM 2079 after 18 hrs by disc diffusion method; format: functional; in short: as §1
[3] = test system: Pseudomonas aeruginosa; assay: Antibacterial activity against Pseudomonas aeruginosa NCIM 2034 after 18 hrs by disc diffusion method; format: functional; in short: as §1
[4] = test system: Escherichia coli; assay: Antibacterial activity against Escherichia coli NCIM 2065 after 18 hrs by disc diffusion method; format: functional; in short: as §1
[5] = test system: Candida albicans; assay: Antifungal activity against Candida albicans MUCC 29 after 48 hrs by disc diffusion method; format: functional
In short: (§2)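 Agar well diffusion on plates inoculated with spore suspension in normal saline from cultures on Sabouraud's broth. Wells punched and loaded with test samples or griseofulvin at 10 mg mL^-1, with DMSO as negative control. Incubated 48 h at 37 °C.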

[6] = test system: Microsporum audouinii; assay: Antifungal activity against Microsporum audouinii MUCC 545 after 48 hrs by disc diffusion method; format: functional; in short: as §2
[7] = test system: Trichophyton benhamiae; assay: Antifungal activity against Trichophyton mentagrophytes MUCC 665 after 48 hrs by disc diffusion method; format: functional, Arthroderma benhamiae; in short: as §2
[8] = test system: Aspergillus niger; assay: Antifungal activity against Aspergillus niger MUCC 177 after 48 hrs by disc diffusion method; format: functional; in short: as §2
[9] = test system: Bacillus subtilis; assay: Antibacterial activity against Bacillus subtilis NCIM 2063 after 18 hrs by tube dilution method; format: functional; conditions: NCIM 2063, 18 h
In short: (§3)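 Tube dilution MIC. Stock diluted in sterile broth to seven concentrations from 200 to 3.1 […]. Each tube inoculated with one loopful of test bacterium and incubated 18 h at 37 °C. MIC read from presence or absence of growth.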

[10] = test system: Staphylococcus aureus; assay: Antibacterial activity against Staphylococcus aureus NCIM 2079 after 18 hrs by tube dilution method; format: functional; conditions: NCIM 2079, 18 h; in short: as §3
[11] = test system: Pseudomonas aeruginosa; assay: Antibacterial activity against Pseudomonas aeruginosa NCIM 2034 after 18 hrs by tube dilution method; format: functional; conditions: NCIM 2034, 18 h; in short: as §3
[12] = test system: Escherichia coli; assay: Antibacterial activity against Escherichia coli NCIM 2065 after 18 hrs by tube dilution method; format: functional; conditions: NCIM 2065, 18 h
[13] = test system: Candida albicans; assay: Antifungal activity against Candida albicans MUCC 29 after 48 hrs by tube dilution method; format: functional
In short: (§4)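 Tube dilution MIC as for bacteria (seven concentrations, 200–3.1 […]), with DMSO in place of DMF. Tubes inoculated with fungal culture and incubated 48 h at 37 °C. MIC read from presence or absence of growth.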

[14] = test system: Microsporum audouinii; assay: Antifungal activity against Microsporum audouinii MUCC 545 after 48 hrs by tube dilution method; format: functional; in short: as §4
[15] = test system: Trichophyton benhamiae; assay: Antifungal activity against Trichophyton mentagrophytes MUCC 665 after 48 hrs by tube dilution method; format: functional, Arthroderma benhamiae; in short: as §4
[16] = test system: Eudrilus; assay: Anthelmintic activity against Eudrilus sp. assessed as mean paralyzing time; format: functional
In short: (§5)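 Earthworms exposed to test suspensions at 2 mg mL^-1 (0.2% w/v), made by triturating compound with Tween 80 (0.5%) and distilled water, then mechanically stirred 30 min. Mebendazole suspension prepared alike as reference. Paralysis and death times recorded; death confirmed by no movement in 50 °C water. Means from triplicate sets.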

[17] = test system: Eudrilus; assay: Anthelmintic activity against Eudrilus sp. assessed as mean death time; format: functional
In short: (§6)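 Earthworms exposed to test suspensions at 2 mg mL−1, prepared by triturating compound with Tween 80 (0.5%) and distilled water, stirring 30 min, then diluting to 0.2% w/v. Mebendazole suspension was made the same way. Death was confirmed by moving worms into 50 °C warm water and looking for movement. Mean death time (min) taken from triplicate sets.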

[18] = Anthelmintic activity against Megascoplex konkanensis ICARBC 211 assessed as mean paralyzing time; format: functional; in short: as §5
[19] = Anthelmintic activity against Megascoplex konkanensis ICARBC 211 assessed as mean death time; format: functional; in short: as §5
[20] = test system: Pontoscolex corethrurus; assay: Anthelmintic activity against Pontoscolex corethrurus ICARBC 408 assessed as mean paralyzing time; format: functional; in short: as §5
[21] = test system: Pontoscolex corethrurus; assay: Anthelmintic activity against Pontoscolex corethrurus ICARBC 408 assessed as mean death time; format: functional; in short: as §6

Compound	inhibition zone (IZ) [1]	inhibition zone (IZ) [2]	inhibition zone (IZ) [3]	inhibition zone (IZ) [4]	inhibition zone (IZ) [5]	inhibition zone (IZ) [6]	inhibition zone (IZ) [7]	inhibition zone (IZ) [8]	MIC [9]	MIC [10]	MIC [11]	MIC [12]	MIC [13]	MIC [14]	MIC [15]	Time [16]	Time [17]	TIME [18]	TIME [19]	Time [20]	further results
COC(=O)[C@@H]1CCCN1C(=O)[C@@H](NC(=O)[C@H](Cc1ccccc1)NC(=O)c1cc(I)c(-c2nc3cc(C)c(C)cc3[nH]2)c(I)c1)C(C)C	16 mm	12 mm	22 mm	16 mm	16 mm	10 mm	12 mm	14 mm	6 µg/mL (≈ 6.85 µM)	25 µg/mL (≈ 28.6 µM)	12.5 µg/mL (≈ 14.3 µM)	25 µg/mL (≈ 28.6 µM)	6 µg/mL (≈ 6.85 µM)	12.5 µg/mL (≈ 14.3 µM)	6 µg/mL (≈ 6.85 µM)	29.24 min	45.34 min	0.454 h	0.672 h	33.64 min	Time [21]: 50.22 min
COC(=O)[C@H](C)NC(=O)[C@@H](NC(=O)[C@H](C)NC(=O)c1cc(-c2nc3cc(C)c(C)cc3[nH]2)ccc1O)C(C)C	13 mm	9 mm	19 mm	16 mm	18 mm	10 mm	14 mm	16 mm	6 µg/mL (≈ 11.2 µM)	25 µg/mL (≈ 46.5 µM)	6 µg/mL (≈ 11.2 µM)	25 µg/mL (≈ 46.5 µM)	6 µg/mL (≈ 11.2 µM)	6 µg/mL (≈ 11.2 µM)	6 µg/mL (≈ 11.2 µM)	25.55 min	36.23 min	0.426 h	0.578 h	29.89 min	Time [21]: 41.79 min
COC(=O)[C@@H]1CCCN1C(=O)[C@@H]1CCCN1C(=O)[C@@H]1CCCN1C(=O)c1cc(-c2nc3ccc([N+](=O)[O-])cc3[nH]2)ccc1O	14 mm	11 mm	27 mm	17 mm	24 mm	13 mm	17 mm	17 mm	6 µg/mL (≈ 9.92 µM)	12.5 µg/mL (≈ 20.7 µM)	6 µg/mL (≈ 9.92 µM)	25 µg/mL (≈ 41.3 µM)	6 µg/mL (≈ 9.92 µM)	6 µg/mL (≈ 9.92 µM)	12.5 µg/mL (≈ 20.7 µM)	26.67 min	37.44 min	0.425 h	0.569 h	30.59 min	Time [21]: 40.38 min
COC(=O)[C@H](Cc1c[nH]c2ccccc12)NC(=O)c1cc(-c2nc3ccc([N+](=O)[O-])cc3[nH]2)ccc1O	12 mm	12 mm	20 mm	16 mm	20 mm	10 mm	17 mm	16 mm	6 µg/mL (≈ 12 µM)	12.5 µg/mL (≈ 25 µM)	12.5 µg/mL (≈ 25 µM)	12.5 µg/mL (≈ 25 µM)	6 µg/mL (≈ 12 µM)	12.5 µg/mL (≈ 25 µM)	6 µg/mL (≈ 12 µM)	13.37 min	23.93 min	0.218 h	0.374 h	17.02 min	Time [21]: 29.41 min
COC(=O)[C@@H]1CCCN1C(=O)[C@H](Cc1cnc[nH]1)NC(=O)c1cc(I)c(-c2nc3cc(C)c(C)cc3[nH]2)c(I)c1	14 mm	11 mm	24 mm	17 mm	16 mm	9 mm	12 mm	13 mm	6 µg/mL (≈ 7.83 µM)	12.5 µg/mL (≈ 16.3 µM)	6 µg/mL (≈ 7.83 µM)	12.5 µg/mL (≈ 16.3 µM)	6 µg/mL (≈ 7.83 µM)	25 µg/mL (≈ 32.6 µM)	6 µg/mL (≈ 7.83 µM)	13.48 min	23.98 min	0.229 h	0.379 h	17.52 min	Time [21]: 29.58 min
COC(=O)[C@H](C)NC(=O)[C@H](CCCNC(=N)N[N+](=O)[O-])NC(=O)c1cc(-c2nc3cc(C)c(C)cc3[nH]2)ccc1O	15 mm	11 mm	22 mm	17 mm	19 mm	11 mm	10 mm	18 mm	6 µg/mL (≈ 10.6 µM)	12.5 µg/mL (≈ 22 µM)	6 µg/mL (≈ 10.6 µM)	12.5 µg/mL (≈ 22 µM)	12.5 µg/mL (≈ 22 µM)	6 µg/mL (≈ 10.6 µM)	6 µg/mL (≈ 10.6 µM)	17.35 min	28.54 min	0.279 h	0.423 h	20.38 min	Time [21]: 32.65 min
COC(=O)CNC(=O)[C@H](CC(C)C)NC(=O)c1ccc(-c2nc3cc(C)c(C)cc3[nH]2)cc1	10 mm	9 mm	20 mm	14 mm	18 mm	10 mm	12 mm	16 mm	6 µg/mL (≈ 13.3 µM)	12.5 µg/mL (≈ 27.7 µM)	6 µg/mL (≈ 13.3 µM)	12.5 µg/mL (≈ 27.7 µM)	6 µg/mL (≈ 13.3 µM)	25 µg/mL (≈ 55.5 µM)	6 µg/mL (≈ 13.3 µM)	29.73 min	42.54 min	0.472 h	0.69 h	37.17 min	Time [21]: 49.4 min

— ChEMBL document CHEMBL1146375, “Synthetic studies on novel benzimidazolopeptides with antimicrobial, cytotoxic and anthelmintic potential” (2007)
